Results reported in ChEMBL document CHEMBL4414552, “Homotrimerization Approach in the Design of Thrombospondin-1 Mimetic Peptides with Improved Potency in Triggering Regulated Cell Death of Cancer Cells” (J Med Chem, 2019).
The source made the active and inactive calls. No cut-off for these calls is given here. Square brackets hold non-standard residues; d marks the D form. Peptide text beside a SMILES is read from it. NMeR = CN[C@@H](CCCNC(=N)N)C(=O)O; Nle = CCCC[C@H](N)C(=O)O

Columns and labels:
[1] = biological target: T1, Leukocyte surface antigen CD47 (Homo sapiens, UniProt Q08722); experiment: Binding affinity to CD47 in biotinylated human MEC1 cell membranes by biolayer interferometry
T1 sequence (Q08722 whole entry): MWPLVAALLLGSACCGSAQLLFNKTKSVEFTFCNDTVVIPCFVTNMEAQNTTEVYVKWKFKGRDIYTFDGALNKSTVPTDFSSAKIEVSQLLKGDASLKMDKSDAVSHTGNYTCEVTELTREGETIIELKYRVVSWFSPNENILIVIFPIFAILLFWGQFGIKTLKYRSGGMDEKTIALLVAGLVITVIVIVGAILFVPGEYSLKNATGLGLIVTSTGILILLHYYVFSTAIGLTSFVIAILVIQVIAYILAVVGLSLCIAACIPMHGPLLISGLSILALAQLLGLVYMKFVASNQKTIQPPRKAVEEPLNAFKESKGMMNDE
Summary of the method: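 Biotinylated membrane preparations from MEC-1 cells were loaded onto SuperStreptavidin biosensors. Binding was measured by bilayer interferometry (Octet RED96) in PBS with 0.2% BSA and 1% DMSO at 30 °C. Affinities are given as apparent Kd estimates.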

[2] = system: MEC1; experiment: Cytotoxicity against human MEC1 cells assessed as induction of cell death at 200 uM after 6 hrs by annexin V/propidium iodide staining based flow cytometric analysis relative to control; type: functional
[3] = system: MEC1; experiment: Cytotoxicity against human MEC1 cells assessed as induction of cell death after 2 hrs by annexin V/propidium iodide staining based flow cytometric analysis; type: functional; details: MEC1, 2 h, read-out: LC50 (the source's name)
Summary of the method: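 MEC-1 CLL cells (TP53-dysfunctional) maintained in Advanced RPMI 1640 with 10% fetal calf serum, 2 mM L-glutamine and penicillin–streptomycin. Peptide treatment for 2 h in complete medium. Ann-V-APC (0.1 μg/mL) and PI (0.5 μg/mL) staining, read by flow cytometry. Cell death taken as the sum of AnnV+/PI- and AnnV+/PI+ events. Mean ± SD of at least three independent experiments.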

[4] = biological target: T1, Leukocyte surface antigen CD47; experiment: Agonist activity at CD47 in human MEC1 cells assessed as activation of PLCgamma1-induced calcium-mediated caspase-independent cell death at 200 uM after 2 hrs by microscopic method; type: cell-based
Summary of the method: (§1)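 MEC-1 CLL cells kept in Advanced RPMI 1640 with 10% FCS, 2 mM L-glutamine and penicillin–streptomycin. Cells were treated with peptide in complete medium for 2 h, then examined by light microscopy at 20X for morphology and cell aggregation.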

[5] = system: MEC1; experiment: Induction of cell aggregation in human MEC1 at 200 uM after 2 hrs by microcopic method; type: functional, cell-based; summary of the method: as §1
[6] = system: MEC1; experiment: Induction of cell death in human MEC1 cells at 50 uM in presence of extracellular calcium chelator BAPTA administered 30 mins post BAPTA treatment in serum-free medium by Annexin V-APC/propidium iodide staining based flow cytometric analysis; type: functional
[7] = system: MEC1; experiment: Induction of cell death in human MEC1 cells at 50 uM in presence of PLCgamma1 inhibitor U73122 administered 1 hr post U73122 treatment in serum-free medium by annexin V-APC/propidium iodide staining based flow cytometric analysis; type: functional
Summary of the method: (§2)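 Peptide was then added at 5 or 50 μM in serum-free medium for 2 h. Cell death was read by Ann-V/PI flow cytometry and normalized to each peptide's control to give an index. Mean ± SD of at least two experiments.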

[8] = system: MEC1; experiment: Induction of cell death in human MEC1 cells at 50 uM in presence of IP3R inhibitor 2-APB administered 1 hr post 2-APB treatment in serum-free medium by annexin V-APC/propidium iodide staining based flow cytometric analysis; type: functional; summary of the method: as §2
[9] = system: MEC1; experiment: Induction of cell death in human MEC1 cells at 50 uM in presence of ryanodine inhibitor dantrolene administered 1 hr post dantrolene treatment in serum-free medium by annexin V-APC/propidium iodide staining based flow cytometric analysis; type: functional; summary of the method: as §2
[10] = system: A549; experiment: Cytotoxicity against human A549 cells assessed as induction of cell death after 6 hrs by annexin V-APC/propidium iodide staining based flow cytometric analysis; type: functional; details: A549, 6 h, read-out: LC50 (the source's name)
Summary of the method: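 A549 cells kept in Advanced RPMI 1640 with 10% fetal calf serum, 2 mM L-glutamine and penicillin–streptomycin. Peptides at the indicated concentrations in this complete medium for 6 h. Cells stained with Ann-V-APC (0.1 μg/mL) and PI (0.5 μg/mL), then read by flow cytometry. Values are means ± SD of two independent experiments.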

[11] = system: A549; experiment: Induction of cell death in human A549 cells at 100 uM in presence of PLCgamma1 inhibitor U73122 administered 1 hr post U73122 treatment in serum-free medium by annexin V-APC/propidium iodide staining based flow cytometric analysis; type: functional
Summary of the method: (§3)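 Peptide was then added at 10 or 100 μM in serum-free medium for 6 h. Cell death was read by Ann-V/PI flow cytometry and trypan blue counting. A cell death index was obtained by normalizing to each peptide's control. Mean ± SD of two experiments.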

[12] = system: A549; experiment: Induction of cell death in human A549 cells at 100 uM in presence of IP3R inhibitor 2-APB administered 1 hr post 2-APB treatment in serum-free medium by annexin V-APC/propidium iodide staining based flow cytometric analysis; type: functional; summary of the method: as §3
[13] = system: A549; experiment: Induction of cell death in human A549 cells at 100 uM in presence of extracellular calcium chelator BAPTA administered 30 mins post BAPTA treatment in serum-free medium by annexin V-APC/propidium iodide staining based flow cytometric analysis; type: functional
[14] = system: A549; experiment: Induction of cell death in human A549 cells at 100 uM in presence of ryanodine inhibitor dantrolene administered 1 hr post dantrolene treatment in serum-free medium by annexin V-APC/propidium iodide staining based flow cytometric analysis; type: functional; summary of the method: as §3
[15] = system: A549; experiment: Induction of cell death in human A549 cells at 100 uM in presence of ryanodine inhibitor dantrolene/PLCgamma1 inhibitor U73122/IP3R inhibitor 2-APB by annexin V-APC/propidium iodide staining based flow cytometric analysis; type: functional; summary of the method: as §3
[16] = system: A549; experiment: Induction of cell death in human A549 cells at 100 uM administered 30 mins post Q-VD-OPh treatment in serum-free medium by propidium iodide staining based flow cytometric analysis; type: functional
[17] = system: A549; experiment: Induction of cell death in human A549 cells assessed as reduction in cell index at 200 uM measured every minute for first 2 hrs followed by every hour for 24 hrs by RTCA analysis; type: functional, cell-based
[18] = system: A549; experiment: Disruption of membrane integrity in human A549 cells assessed as increase in adenylate kinase release at 200 uM by ToxiLight bioassay; type: functional, cell-based
[19] = system: MEC1; experiment: Induction of cell death in human MEC1 cells at 50 uM in presence of caspase inhibitor Q-VD-OPH administered 30 mins post Q-VD-OPH treatment in serum-free medium by Annexin V-APC/propidium iodide staining based flow cytometric analysis; type: functional
[20] = system: MEC1; experiment: Induction of cell death in human MEC1 cells at 50 uM in presence of ryanodine inhibitor dantrolene/PLCgamma1 inhibitor U73122/IP3R inhibitor 2-APB by annexin V-APC/propidium iodide staining based flow cytometric analysis; type: functional; summary of the method: as §2
[21] = Solubility of the compound in PBS with 0.05% Tween 20 and 1% DMSO; type: physicochemical; details: buffer
[22] = Aggregation property of the compound in water; type: physicochemical; details: buffer
[23] = system: Serum; experiment: Aggregation property of the compound in human serum; type: ADME, cell-free
[24] = Aggregation property of the compound in phosphate buffer; type: physicochemical
[25] = Aggregation property of the compound in pure water; type: physicochemical; details: buffer

SMILES: CC(C)C[C@H](NC(=O)[C@@H](NC(=O)[C@@H](NC(=O)[C@H](Cc1ccc(O)cc1)NC(=O)[C@H](Cc1ccccc1)NC(=O)[C@H](CCCNC(=N)N)N(C)C(=O)[C@H](N)CCCCN)C(C)C)C(C)C)C(=O)N[C@@H](Cc1c[nH]c2ccccc12)C(=O)N[C@@H](CCCCN)C(=O)N[C@H](CCCCN)C(=O)O (H-[dK][NMeR]FYVVLWK[dK]-OH)
- Kd [1]: 15 µM
- Activity [2]: 26%

SMILES: CSCC[C@H](NC(=O)[C@@H](NC(=O)[C@@H](NC(=O)[C@H](Cc1ccc(O)cc1)NC(=O)[C@H](Cc1ccccc1)NC(=O)[C@H](CCCNC(=N)N)NC(=O)[C@H](N)CCCCN)C(C)C)C(C)C)C(=O)N[C@@H](Cc1c[nH]c2ccccc12)C(=O)N[C@@H](CCCCN)C(=O)N[C@H](CCCCN)C(=O)O
- Activity [2]: 67%
- CC50 [3]: 200 µM
- Activity [4]: Active
- Activity [5]: inactive
- Activity [6]: inactive
- Activity [7]: inactive
- Activity [8]: inactive
- Activity [9]: inactive
- CC50 [10]: 200 µM
- Activity [11]: inactive
- Activity [12]: inactive
- Activity [13]: inactive
- Activity [14]: inactive
- Activity [15]: inactive
- Activity [16]: inactive
- Activity [17]: Active
- Activity [18]: Active
- Activity [19]: inactive
- Activity [20]: inactive

SMILES: CSCC[C@H](NC(=O)[C@@H](NC(=O)[C@@H](NC(=O)[C@H](Cc1ccc(O)cc1)NC(=O)[C@H](Cc1ccccc1)NC(=O)[C@H](CCCNC(=N)N)N(C)C(=O)[C@H](N)CCCCN)C(C)C)C(C)C)C(=O)N[C@@H](Cc1c[nH]c2ccccc12)C(=O)N(C)[C@@H](CCCCN)C(=O)N[C@H](CCCCN)C(=O)O
- Kd [1]: 38 µM
- Activity [2]: 19%

SMILES: CC[C@H](C)[C@H](NC(=O)[C@@H](NC(=O)[C@@H](NC(=O)[C@H](Cc1ccc(O)cc1)NC(=O)[C@H](Cc1ccccc1)NC(=O)[C@H](CCCNC(=N)N)N(C)C(=O)[C@H](N)CCCCN)C(C)C)C(C)C)C(=O)N[C@@H](Cc1c[nH]c2ccccc12)C(=O)N[C@@H](CCCCN)C(=O)N[C@H](CCCCN)C(=O)O
- Kd [1]: 17 µM
- Activity [2]: 25%

SMILES: CCCC[C@H](NC(=O)[C@@H](NC(=O)[C@@H](NC(=O)[C@H](Cc1ccc(O)cc1)NC(=O)[C@H](Cc1ccccc1)NC(=O)[C@H](CCCNC(=N)N)N(C)C(=O)[C@H](N)CCCCN)C(C)C)C(C)C)C(=O)N[C@@H](Cc1c[nH]c2ccccc12)C(=O)N[C@@H](CCCCN)C(=O)N[C@H](CCCCN)C(=O)O (H-[dK][NMeR]FYVV[Nle]WK[dK]-OH)
- solubility [21]: Soluble
- Kd [1]: 8.6 µM
- Activity [2]: 59%
- Activity [22]: Not Active
- Activity [23]: Not Active
- CC50 [3]: 200 µM
- Activity [24]: Not Active
- Activity [4]: Active
- Activity [5]: inactive
- Activity [6]: inactive
- Activity [7]: inactive
- Activity [8]: inactive
- Activity [9]: inactive
- CC50 [10]: 200 µM
- Activity [11]: inactive
- Activity [12]: inactive
- Activity [13]: inactive
- Activity [14]: inactive
- Activity [15]: inactive
- Activity [16]: inactive
- Activity [17]: Active
- Activity [18]: Active
- Activity [25]: Not Active
- Activity [19]: inactive
- Activity [20]: inactive

SMILES: CSCC[C@H](NC(=O)[C@@H](NC(=O)[C@@H](NC(=O)[C@H](Cc1ccc(O)cc1)NC(=O)[C@H](Cc1ccccc1)NC(=O)[C@H](CCCNC(=N)N)NC(=O)[C@H](N)CCCCN)C(C)C)C(C)C)C(=O)N[C@@H](Cc1c[nH]c2ccccc12)C(=O)N(C)[C@@H](CCCCN)C(=O)N[C@H](CCCCN)C(=O)O
- Kd [1]: 48 µM
- Activity [2]: 20%

SMILES: CC(C)[C@H](NC(=O)[C@H](Cc1ccc(O)cc1)NC(=O)[C@H](Cc1ccccc1)NC(=O)[C@H](CCCNC(=N)N)N(C)C(=O)[C@H](N)CCCCN)C(=O)N[C@H](C(=O)N[C@H](C(=O)N[C@@H](Cc1c[nH]c2ccccc12)C(=O)N[C@@H](CCCCN)C(=O)N[C@H](CCCCN)C(=O)O)C(C)C)C(C)C
- Kd [1]: 9.5 µM
- Activity [2]: 23%
